Experimental findings from PubChem BioAssay are described below.

The nature of test [1]: Her2 expression decrease, cell viability multiplex – SKBR3 breast tumor cells, AlphaScreen, ATP viability, primary screen (AID 461;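 active = Her2 level under about 52% in both replicate screens, with viability over 70% of control, limit read from the data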;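 as to Her2 level: lower value means less Her2 protein in the cells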;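 as to viability: percent of carrier control wells set as 100% viability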). The conditions noted are these: SKBR3 Her2 protein level, 18-24 h, measured here: SKBR3 viability, ATP luminescence, at 10 µM. On the technique in general: Bead proximity is the source of the signal in Alpha formats.
The target in test [2] is Receptor tyrosine-protein kinase erbB-2 (Homo sapiens) (UniProt P04626). Described as above. The conditions noted are these: 18-24 h, at 10 µM, stronger effect = lower value.
Test [3] in a line: reduced viability of SK-BR-3 breast cancer cells – cell-based, 24 h, human, pilot screen (AID 572;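 active = viability at or below 10% of carrier control in both of two separate runs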;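 also: compound exposure lasted between 18 and 24 h rather than exactly 24 h; 100% = carrier-treated control wells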). The note with it: SK-BR-3 viability, CellTiter-Glo luminescence, at 10 µM, stronger effect = lower value. In general terms: Cellular ATP, detected with luciferase, serves as a proxy for viable cell number.
Test [4] is described as follows: HUVEC growth inhibition – cell-based, human, primary screen (AID 575).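 Also: 100% = median of untreated cell wells with 0.1% DMSO on each plate.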 The note with it: HUVEC proliferation, CellTiter-Glo luminescence, 72 h; at 10 µM; stronger effect = lower value. The essentials:
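Test system: primary human umbilical vein endothelial cells; medium: endothelial basal medium with 2% FBS plus growth supplements; dosing: 10 µM compound only; times: 72 h treatment at 37 °C; signal: CTG luminescence; read-out: % viability relative to median vehicle-well signal on each plate; control set: vehicle and MePR control wells; plate: 384-well, collagen-coated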

Test [5] in a line: H69AR cell proliferation blockers – human, duplicate replicates, primary screen (AID 580;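 active = viability at or under a set limit in both replicates, limit being median viability minus 3 SD, cut at about 48% in these data, passing the limit was not always enough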;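 also: 100% = mean luminescence of untreated wells and 0% = no signal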). The note with it: H69AR lung tumor cells viability, ATP luminescence, 72 h; at 10 µM; stronger effect = lower value.
Test [6] in a line: MRP1 drug-resistance reversers in H69AR cells – cell-based, doxorubicin co-treatment, pilot screen (AID 601;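 active = viability loss from added drug above about 55%, and viability with drug at most 40%, in both replicates, limit read from the data, passing the limit was not always enough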). The note with it: CellTiter-Glo, 72 h, at 10 µM; for differential viability (reversal): stronger effect = higher value.
Test [7] can be described thus: yeast transport mutant growth inhibition pilot in 384-well plates, post-Golgi transport modulator project (AID 636; in the data active = inhibition above about 31%). The conditions noted are these: absorbance 615 nm, about 18 h, stronger effect = higher value.
Test [8] is described as follows: growth suppression of yeast trafficking mutant, preliminary HTS, modulators of trafficking downstream of Golgi apparatus project, 1536-format plate, OD 615 nm (AID 637; in the data active = inhibition above about 30%). The conditions noted are these: yeast transport mutant growth, absorbance 615 nm, 18 h; stronger effect = higher value.
Where [9] appears, read: H69AR cells + 2 uM doxorubicin, measured here: viability with 2 uM doxorubicin, stronger effect = lower value.
Where [10] appears, read: H69AR cells, compound alone cytotoxicity.

SMILES strings stand for the structures. Active and inactive are the calls of the source.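 The calls were made as follows, unless noted: active = viability at or below 30% in both replicate assays; inconclusive = viability at or below 30% in just one of the two assays; inactive = the rest.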 Peptide text beside a SMILES is read from it. * marks the point of attachment. Boc = CC(C)(C)OC(=O)*

Chain of Receptor tyrosine-protein kinase erbB-2 (Homo sapiens) (P04626 whole entry, looked up): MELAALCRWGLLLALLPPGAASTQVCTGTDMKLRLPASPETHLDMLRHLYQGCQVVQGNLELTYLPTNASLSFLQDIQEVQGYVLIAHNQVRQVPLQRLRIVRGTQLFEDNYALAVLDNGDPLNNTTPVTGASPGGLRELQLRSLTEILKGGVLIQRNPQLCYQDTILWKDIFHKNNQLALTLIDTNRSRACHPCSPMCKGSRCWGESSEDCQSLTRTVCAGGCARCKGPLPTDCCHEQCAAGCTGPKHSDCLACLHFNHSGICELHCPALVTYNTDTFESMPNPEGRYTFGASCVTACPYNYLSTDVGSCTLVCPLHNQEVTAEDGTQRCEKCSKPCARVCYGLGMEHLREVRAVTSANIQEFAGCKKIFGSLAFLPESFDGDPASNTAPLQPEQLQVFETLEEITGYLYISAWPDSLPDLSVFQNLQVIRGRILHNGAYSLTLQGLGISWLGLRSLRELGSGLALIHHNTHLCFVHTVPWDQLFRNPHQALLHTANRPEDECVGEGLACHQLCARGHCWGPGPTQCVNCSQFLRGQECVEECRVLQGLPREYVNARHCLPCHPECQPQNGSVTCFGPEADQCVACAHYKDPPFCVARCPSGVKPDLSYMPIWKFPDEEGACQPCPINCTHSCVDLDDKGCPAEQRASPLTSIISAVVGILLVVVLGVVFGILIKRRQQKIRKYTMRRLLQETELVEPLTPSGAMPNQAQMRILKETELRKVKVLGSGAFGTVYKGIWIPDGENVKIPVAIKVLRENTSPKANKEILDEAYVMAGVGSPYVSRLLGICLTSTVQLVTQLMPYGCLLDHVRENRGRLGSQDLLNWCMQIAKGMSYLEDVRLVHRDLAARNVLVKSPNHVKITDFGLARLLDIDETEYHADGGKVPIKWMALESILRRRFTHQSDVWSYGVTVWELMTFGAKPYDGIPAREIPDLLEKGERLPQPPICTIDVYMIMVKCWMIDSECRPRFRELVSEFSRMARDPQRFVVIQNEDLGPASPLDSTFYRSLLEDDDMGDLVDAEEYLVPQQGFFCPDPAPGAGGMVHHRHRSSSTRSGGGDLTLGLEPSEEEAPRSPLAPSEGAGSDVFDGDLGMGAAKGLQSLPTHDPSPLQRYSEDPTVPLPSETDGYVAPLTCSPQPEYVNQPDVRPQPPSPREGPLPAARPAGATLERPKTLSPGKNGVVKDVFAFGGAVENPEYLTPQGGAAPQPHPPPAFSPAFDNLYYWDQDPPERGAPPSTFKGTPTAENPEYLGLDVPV

With `COc1ccc2[nH]c(=O)c(CNC3CCCCC3)cc2c1`, the viability (commonly a read-out of living cells in per cent, often relative to untreated cells) was 101% in test [1]; 101% (inactive) in test [3]; 115% (inactive) in test [4]; 89.5% (inactive) in test [5]; 84.5% in test [6] (setting [9]); 89.5% in test [6] (setting [10]). Besides, the Her2 level in test [2] is 93% (inactive). Also, the differential viability (reversal) in test [6] (H69AR cells + 2 uM doxorubicin) is 5% (inactive). Also, the inhibition – broadly, the change of the read-out against control, counted positive when it falls – in test [7] was -4.16% (inactive); in test [8] it was 0.5% (inactive).

For the compound `Cc1ccc(CCNC(=O)CC2Oc3ccc(C)cc3NC2=O)cc1` (stereo not given), the viability in test [1] was 90%; in test [3] it was 90% (inactive); in test [4], 74.5% (inactive); in test [5] it was 96% (inactive); in test [6] (setting [9]), 92.6%; in test [6] (setting [10]) it was 96%. For the same compound, the Her2 level in test [2] is 93.5% (inactive). In test [6] (H69AR cells + 2 uM doxorubicin), the differential viability (reversal) is 3.38% (inactive). In addition, the inhibition in test [7] is 5.47% (inactive); in test [8], -2.46% (inactive).

As to `CCOc1cc(C2c3c(n[nH]c3C)C(=O)N2c2ccc(Br)cc2)ccc1O` (stereo not given), the viability in test [1] is 102%; in test [3], 102% (inactive); in test [4] it was 53.1% (inactive); in test [5], 72.9% (inactive); in test [6] (setting [9]), 62.9%; in test [6] (setting [10]), 72.9%. The Her2 level in test [2] was 71.5% (inactive). For the same compound, the differential viability (reversal) in test [6] (H69AR cells + 2 uM doxorubicin) was 9.98% (inactive). In addition, the inhibition in test [7] was -4.27% (inactive); in test [8] it was 3.44% (inactive).

As to `COc1ccc(C(=O)N2CCN(S(=O)(=O)c3cc(Cl)ccc3OC)CC2)cc1`, the viability in test [1] was 108%; in test [3], 108% (inactive); in test [4] it was 95.6% (inactive); in test [5], 103% (inactive); in test [6] (setting [9]) it was 102%; in test [6] (setting [10]), 103%. In addition, the Her2 level in test [2] was 100% (inactive). The differential viability (reversal) in test [6] (H69AR cells + 2 uM doxorubicin) was 1.29% (inactive). Besides, the inhibition in test [7] was -2.37% (inactive); in test [8] it was 8.33% (inactive).

Turning to `CC(NC(=O)OC(C)(C)C)C(=O)N1CCCC1C(=O)NC(Cc1ccccc1)C(N)=O` (stereo not drawn) (Boc-Ala-Pro-Phe-NH2; configuration not given here), the viability is 105% in test [1]; 105% (inactive) in test [3]; 95.6% (inactive) in test [4]; 101% (inactive) in test [5]; 97.1% in test [6] (setting [9]); 101% in test [6] (setting [10]). For the same compound, in test [2], the Her2 level was 94% (inactive). Moreover, in test [6] (H69AR cells + 2 uM doxorubicin), the differential viability (reversal) was 4.26% (inactive). For the same compound, the inhibition in test [7] was -1.73% (inactive); in test [8] it was 4.68% (inactive).

On to `COC(=O)Nc1ccc(S(=O)(=O)N(C)CC(F)(F)C(F)F)cc1`, for which the viability in test [1] is 107%; in test [3] it was 107% (inactive); in test [4] it was 107% (inactive); in test [5], 93.1% (inactive); in test [6] (setting [9]) it was 94.2%; in test [6] (setting [10]), 93.1%. For the same compound, in test [2], the Her2 level was 102% (inactive). The differential viability (reversal) in test [6] (H69AR cells + 2 uM doxorubicin) is -1.14% (inactive). For the same compound, the inhibition in test [7] is -6.05% (inactive); in test [8], 1.8% (inactive).

For `CC(=O)c1cccc(S(=O)(=O)NCC(c2ccco2)N2CCCCC2)c1` (stereo not given), the viability in test [1] was 101%; in test [3], 101% (inactive); in test [4], 96% (inactive); in test [5], 99.4% (inactive); in test [6] (setting [9]), 87.5%; in test [6] (setting [10]) it was 99.4%. Besides, the Her2 level in test [2] is 80% (inactive). For the same compound, in test [6] (H69AR cells + 2 uM doxorubicin), the differential viability (reversal) was 11.9% (inactive). Also, the results for the inhibition in test [7] and in test [8] were -0.91% (inactive) and -7.3% (inactive), respectively.

Consider `COCCn1nnnc1C(C(C)C)N1CCN(C(=O)c2ccco2)CC1` (stereo not given), for which the viability in test [1] was 92.5%; in test [3], 92.5% (inactive); in test [4] it was 99.2% (inactive); in test [5], 96.7% (inactive); in test [6] (setting [9]) it was 98.2%; in test [6] (setting [10]), 96.7%. Besides, the Her2 level in test [2] was 112% (inactive). Also, the differential viability (reversal) in test [6] (H69AR cells + 2 uM doxorubicin) was -1.47% (inactive). In addition, the inhibition in test [7] is 3.77% (inactive); in test [8], 15.6% (inactive).

As to `CCn1c(=O)cc(OCC(=O)NCCCN2CC(C)CC(C)C2)c2ccccc21` (stereo not given), the viability was 101% in test [1]; 101% (inactive) in test [3]; 81.3% (inactive) in test [4]; 74.7% (inactive) in test [5]; 75.5% in test [6] (setting [9]); 74.7% in test [6] (setting [10]). Moreover, in test [2], the Her2 level was 81% (inactive). The differential viability (reversal) in test [6] (H69AR cells + 2 uM doxorubicin) was -0.8% (inactive). Also, the inhibition in test [7] is -7.24% (inactive); in test [8] it was -2.55% (inactive).

As to `CCC(=O)N1CCc2cc(S(=O)(=O)CCC(=O)Nc3c(C)n(C)n(-c4ccccc4)c3=O)ccc21`, the viability in test [1] was 96%; in test [3], 96% (inactive); in test [4], 89.8% (inactive); in test [5], 94% (inactive); in test [6] (setting [9]), 87.3%; in test [6] (setting [10]) it was 94%. For the same compound, the Her2 level in test [2] is 104% (inactive). Besides, in test [6] (H69AR cells + 2 uM doxorubicin), the differential viability (reversal) was 6.7% (inactive). In addition, the values for the inhibition in test [7] and in test [8] were -2.93% (inactive) and -10.7% (inactive), respectively.

With `Cc1c(C(=O)NCc2ccccc2)oc2c1C(=O)CCC2`, the viability in test [1] is 72%; in test [3] it was 72% (inactive); in test [4], 75.2% (inactive); in test [5], 99.2% (inactive); in test [6] (setting [9]) it was 83.6%; in test [6] (setting [10]), 99.2%. The Her2 level in test [2] is 93.5% (inactive). Besides, the differential viability (reversal) in test [6] (H69AR cells + 2 uM doxorubicin) is 15.6% (inactive). For the same compound, the inhibition in test [7] is -4.87% (inactive); in test [8], 5.67% (inactive).

Take `c1ccn2c(SCc3cn4ccsc4n3)nnc2c1`: the viability is 104% in test [1]; 104% (inactive) in test [3]; 104% (inactive) in test [4]; 110% (inactive) in test [5]; 95.7% in test [6] (setting [9]); 110% in test [6] (setting [10]). Also, the Her2 level in test [2] was 93.5% (inactive). Moreover, in test [6] (H69AR cells + 2 uM doxorubicin), the differential viability (reversal) was 14% (inactive). Moreover, the inhibition was -8.49% (inactive) in test [7] and 3.49% (inactive) in test [8].

On to `N#Cc1ccc(COC(=O)Cn2nnc(-c3ccccc3)n2)cc1`, for which the viability in test [1] was 111%; in test [3], 111% (inactive); in test [4], 89.5% (inactive); in test [5] it was 70.7% (inactive); in test [6] (setting [9]), 64.1%; in test [6] (setting [10]), 70.7%. For the same compound, the Her2 level in test [2] was 96% (inactive). Further, the differential viability (reversal) in test [6] (H69AR cells + 2 uM doxorubicin) is 6.57% (inactive). The inhibition in test [7] was -3.12% (inactive); in test [8], -0.95% (inactive).

For the compound `CCOc1ccc(C2C(C#N)=C(N)Oc3cc(C)n(CCN(C)C)c(=O)c32)cc1OCC` (stereo not given), the viability in test [1] is 84%; in test [3], 84% (inactive); in test [4] it was 90.3% (inactive); in test [5], 101% (inactive); in test [6] (setting [9]), 83.3%; in test [6] (setting [10]) it was 101%. Besides, in test [2], the Her2 level is 79.5% (inactive). Moreover, the differential viability (reversal) in test [6] (H69AR cells + 2 uM doxorubicin) was 17.7% (inactive). The results for the inhibition in test [7] and in test [8] were -4.32% (inactive) and -1.43% (inactive), respectively.
